Results taken from ChEMBL document CHEMBL1149184, “Development of a new type of allosteric modulator of muscarinic receptors: hybrids of the antagonist AF-DX 384 and the hexamethonio derivative W84” (J Med Chem, 2004).

Legend:
[1] = tested on: Muscarinic acetylcholine receptor M2 (Cavia porcellus); assay: Palpha towards Muscarinic acetylcholine receptor M2 in guinea pig using [3H]NMS as a radioligand
[2] = tested on: Muscarinic acetylcholine receptor M2 (Cavia porcellus); assay: Palpha towards Muscarinic acetylcholine receptor M2 in guinea pig using [3H]-AF-DX 384 as a radioligand
[3] = tested on: Muscarinic acetylcholine receptor M2 (Cavia porcellus); assay: Half-maximally reduction towards muscarinic 2 receptor in guinea pig using [3H]-AF-DX 384 as a radioligand
[4] = tested on: Muscarinic acetylcholine receptor M2 (Cavia porcellus); assay: Binding affinity towards Muscarinic acetylcholine receptor M2 in guinea pig using [3H]-NMS as a radioligand
[5] = tested on: Muscarinic acetylcholine receptor M2 (Cavia porcellus); assay: Emax dissociation towards Muscarinic acetylcholine receptor M2 in guinea pig using [3H]NMS as a radioligand
[6] = tested on: Muscarinic acetylcholine receptor M2 (Cavia porcellus); assay: Half-maximal reduction towards Muscarinic acetylcholine receptor M2 in guinea pig using [3H]NMS as a radioligand
[7] = tested on: Muscarinic acetylcholine receptor M2 (Cavia porcellus); assay: Emax dissociation towards Muscarinic acetylcholine receptor M2 in guinea pig using [3H]AF-DX 384 as a radioligand
[8] = tested on: Muscarinic acetylcholine receptor M2 (Cavia porcellus); assay: Binding affinity towards Muscarinic acetylcholine receptor M2 in guinea pig using [3H]-AF-DX 384 as a radioligand
[9] = molecular target: T1, Muscarinic acetylcholine receptor M2 (Sus scrofa) (UniProt P06199); assay: Emax dissociation towards Muscarinic acetylcholine receptor M2 in porcine heart using [3H]NMS as a radioligand
T1 sequence (whole entry): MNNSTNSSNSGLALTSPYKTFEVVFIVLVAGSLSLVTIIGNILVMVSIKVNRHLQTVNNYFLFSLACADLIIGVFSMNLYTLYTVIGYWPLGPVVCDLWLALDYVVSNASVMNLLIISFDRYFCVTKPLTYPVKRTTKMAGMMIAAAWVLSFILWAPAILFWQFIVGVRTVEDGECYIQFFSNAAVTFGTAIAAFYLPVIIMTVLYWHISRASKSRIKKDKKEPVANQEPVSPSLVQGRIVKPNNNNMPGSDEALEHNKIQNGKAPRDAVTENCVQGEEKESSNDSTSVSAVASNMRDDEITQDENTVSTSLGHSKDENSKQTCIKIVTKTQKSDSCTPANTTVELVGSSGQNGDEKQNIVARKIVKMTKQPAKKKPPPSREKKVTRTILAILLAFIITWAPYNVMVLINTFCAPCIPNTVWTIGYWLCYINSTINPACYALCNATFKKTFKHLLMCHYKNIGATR
How it was run: (§1)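 Dissociation assay at 37 °C on porcine cardiac membranes in Mg/Tris buffer, pH 7.3. Membranes were preincubated 30 min with 0.2 nM [3H]NMS, then dissociation was started with 1 μM atropine ± test compound and tracked for 120 min. Apparent dissociation rate constants k-1 against log concentration were fitted with a four-parameter logistic curve.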

[10] = molecular target: T1, Muscarinic acetylcholine receptor M2 (Sus scrofa); assay: Palpha towards Muscarinic acetylcholine receptor M2 in porcine heart using [3H]NMS as a radioligand
How it was run: (§2)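 Porcine heart membranes with 0.2 nM [3H]NMS at 37 °C in 3 mM MgHPO4 / 50 mM Tris-HCl, pH 7.3, and varying test-compound concentrations. Incubation was 120–360 min to reach equilibrium. Nonspecific binding was taken with 1 μM atropine. Bound label was filtered and counted. Curves were fitted to the ternary complex model of allosteric interaction. Three to four independent experiments.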

[11] = molecular target: T1, Muscarinic acetylcholine receptor M2 (Sus scrofa); assay: Half-maximal reduction towards Muscarinic acetylcholine receptor M2 in porcine heart using [3H]NMS as a radioligand
How it was run: as §1

[12] = molecular target: T1, Muscarinic acetylcholine receptor M2 (Sus scrofa); assay: Binding affinity towards Muscarinic acetylcholine receptor M2 in porcine heart using [3H]NMS as a radioligand
How it was run: as §2

Row | SMILES | Palpha [1] | Palpha [2] | pEC0.5,diss [3] | pKA [4] | Emax,diss [5] [%] | pEC0.5,diss [6] | Emax,diss [7] [%] | pKA [8] | Emax,diss [9] [%] | Palpha [10] | pEC0.5,diss [11] | pKA [12]
1 | C[N+](C)(C)CCCN1C(=O)c2ccccc2C1=O | -1.21 | < -2 | 3 | 3.95 | 100 | 3.21 | 25 | 4.51 | – | – | – | –
2 | C[N+](C)(CCCCCC[N+](C)(C)CCCN1C(=O)c2ccccc2C1=O)CCCN1C(=O)CCC1=O | -0.49 | -1.56 | 3.67 | 5.24 | 100 | 4.82 | 68 | 5.93 | – | – | – | –
3 | CC[N+](C)(C)CCCN1C(=O)c2ccccc2C1=O | -1.03 | < -2 | 3.33 | 4.12 | 100 | 3.35 | 34 | 4.44 | – | – | – | –
4 | CCCN(CCCCCC[N+](C)(C)CCCN1C(=O)c2ccccc2C1=O)CC1CCCCN1CCNC(=O)N1c2ccccc2C(=O)Nc2cccnc21 (stereo not given) | – | – | – | – | – | – | – | – | 100 | -0.58 | 6.78 | 6.83
5 | CCCCCC[N+](C)(C)CCCN1C(=O)c2ccccc2C1=O | -1.55 | -1.35 | 4.11 | 5.08 | 100 | 4.06 | 82 | 5.8 | – | – | – | –
6 | CCC[N+](C)(C)CCCN1C(=O)c2ccccc2C1=O | -0.78 | < -2 | 2.98 | 3.55 | 90 | 3.76 | 73 | 4.1 | – | – | – | –

Results, then the molecule that gave them:

Row | Palpha [1] | Palpha [2] | pEC0.5,diss [3] | pKA [4] | Emax,diss [5] [%] | pEC0.5,diss [6] | Emax,diss [7] [%] | pKA [8] | Emax,diss [9] [%] | Palpha [10] | pEC0.5,diss [11] | pKA [12] | SMILES
7 | – | – | – | – | – | – | – | – | 100 | < -2 | 4.65 | 8.14 | CCCN(CCC)CC1CCCCN1CCNC(=O)N1c2ccccc2C(=O)Nc2cccnc21 (stereo not given)
8 | – | – | – | – | – | – | – | – | 100 | 1.07 | 6.87 | 5.89 | CCCN(CCCN1C(=O)c2ccccc2C1=O)CC1CCCCN1CCNC(=O)N1c2ccccc2C(=O)Nc2cccnc21 (stereo not given)
9 | – | – | – | – | – | – | – | – | 100 | 0.05 | 6.75 | 6.71 | CCCN(CCCCCCN1C(=O)c2ccccc2C1=O)CC1CCCCN1CCNC(=O)N1c2ccccc2C(=O)Nc2cccnc21 (stereo not given)
10 | – | – | – | – | – | – | – | – | 76 | -1.8 | 4.95 | 8.01 | CCCN(CCCN1C(=O)CCC1=O)CC1CCCCN1CCNC(=O)N1c2ccccc2C(=O)Nc2cccnc21 (stereo not given)
